Laboratory results published in ChEMBL document CHEMBL4732105, “First orally bioavailable prodrug of proteolysis targeting chimera (PROTAC) degrades cyclin-dependent kinases 2/4/6 in vivo” (Eur J Med Chem, 2021).
Calls of active or inactive are those of the source. No cut-off for these calls is given here.

Assays:
[1] = target: CDK6/cyclin D3 (Homo sapiens, UniProt Q00534); experiment: Inhibition of CDK6/Cyclin D (unknown origin); assay type: protein-complex assay
[2] = target: Cyclin-dependent kinase 4/cyclin D1 (Homo sapiens, UniProt P11802); experiment: Inhibition of CDK4/cyclin D1 (unknown origin); assay type: protein-complex assay
Cyclin-dependent kinase 4/cyclin D1, sequence (P11802 whole entry): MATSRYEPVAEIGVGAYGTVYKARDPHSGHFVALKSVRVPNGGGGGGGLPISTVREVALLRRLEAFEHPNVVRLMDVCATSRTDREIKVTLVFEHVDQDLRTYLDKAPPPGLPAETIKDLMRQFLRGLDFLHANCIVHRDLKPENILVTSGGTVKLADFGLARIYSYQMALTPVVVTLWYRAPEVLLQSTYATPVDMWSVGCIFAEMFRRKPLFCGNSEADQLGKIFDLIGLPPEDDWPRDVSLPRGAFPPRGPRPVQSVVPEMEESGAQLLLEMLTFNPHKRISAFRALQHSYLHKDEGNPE
Cyclin-dependent kinase 4/cyclin D1, sequence (P24385 whole entry, further chain): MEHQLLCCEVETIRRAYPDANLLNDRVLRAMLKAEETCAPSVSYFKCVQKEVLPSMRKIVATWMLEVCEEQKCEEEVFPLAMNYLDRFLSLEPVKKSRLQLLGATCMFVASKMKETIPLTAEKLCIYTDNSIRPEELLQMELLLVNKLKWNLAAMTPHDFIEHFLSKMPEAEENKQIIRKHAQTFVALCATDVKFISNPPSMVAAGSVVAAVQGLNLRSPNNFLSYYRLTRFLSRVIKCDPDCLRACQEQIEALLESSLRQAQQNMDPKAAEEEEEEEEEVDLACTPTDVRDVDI

[3] = target: Cyclin-dependent kinase 2/cyclin E1 (Homo sapiens, UniProt P24941); experiment: Inhibition of CDK2/Cyclin E (unknown origin); assay type: protein-complex assay
[4] = system: B16-F10; experiment: Cytotoxicity against mouse B16F10 cells assessed as reduction in cell viability after 72 hrs by MTT assay; assay type: functional, cell-based; conditions: B16-F10, 72 h
Method in brief: (§1)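 Cells exposed to compound for 72 h and viability read by MTT; IC50 from three independent experiments.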

[5] = system: A-375; experiment: Cytotoxicity against human A375 cells assessed as reduction in cell viability after 72 hrs by MTT assay; assay type: functional, cell-based; conditions: A-375, 72 h; method in brief: as §1
[6] = Cmax in Sprague-Dawley rat at 200 mg/kg, po; assay type: ADME, organism-based; design: route oral, dose 200 mg/kg; conditions: in vivo
Method in brief: (§2)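 Single oral dose of 200 mg/Kg to SD rats (n = 3). Prodrug and released active degrader quantified in plasma over 0–12 h; Cmax, Tmax and AUC0-12 derived by non-compartmental model.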

[7] = Cmax in Sprague-Dawley rat at 10 mg/kg, iv; assay type: ADME, organism-based; design: route intravenous, dose 10 mg/kg; conditions: in vivo
[8] = Tmax in Sprague-Dawley rat at 200 mg/kg, po; assay type: ADME, organism-based; conditions: in vivo
Method in brief: (§3)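 SD rats, n = 3, single dose of prodrug: IV by tail vein at 10 mg/Kg, or PO at 200 mg/Kg. Plasma levels of prodrug and released active degrader followed over 0–12 h. Parameters derived by a non-compartmental model.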

[9] = AUC (0 to 12 hrs) in Sprague-Dawley rat at 200 mg/kg, po; assay type: ADME, organism-based; design: time < 12 hr, route oral, dose 200 mg/kg; conditions: in vivo; method in brief: as §2
[10] = AUC (0 to 12 hrs) in Sprague-Dawley rat at 10 mg/kg, iv; assay type: ADME, organism-based; design: time < 12 hr, route intravenous, dose 10 mg/kg; conditions: in vivo
[11] = Oral bioavailability in Sprague-Dawley rat at 200 mg/kg; assay type: ADME, organism-based; conditions: in vivo; method in brief: as §3
[12] = system: B16-F10; experiment: Antitumor activity against mouse B16F10 cells xenografted in C57BL/6J mouse assessed as supression in tumor size at 200 mg/kg, po measured after 15 days; assay type: functional, organism-based; conditions: time 15.0 day
Method in brief: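 C57BL/6J mice given B16F10 cells […], then dosed orally versus vehicle. Tumor volume and body weight monitored; tumors weighed on day 15 (n = 6). Tumor tissue (n = 5) immunostained for CDK2/4/6.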

[13] = Toxicity in mouse C57BL/6J mouse xenografted with B16F10 cells assessed as effect on body weight at 200 mg/kg, po measured after 15 days; assay type: organism-based; conditions: in vivo, 360 h, time 15 day
Method in brief: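 C57BL/6J mice injected […] with B16F10 cells and given compound orally. Tumor volume and body weight monitored, and tumors weighed on day 15. Mean ± SD, n = 6.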

CDK6/cyclin D3, sequence (P30281 whole entry): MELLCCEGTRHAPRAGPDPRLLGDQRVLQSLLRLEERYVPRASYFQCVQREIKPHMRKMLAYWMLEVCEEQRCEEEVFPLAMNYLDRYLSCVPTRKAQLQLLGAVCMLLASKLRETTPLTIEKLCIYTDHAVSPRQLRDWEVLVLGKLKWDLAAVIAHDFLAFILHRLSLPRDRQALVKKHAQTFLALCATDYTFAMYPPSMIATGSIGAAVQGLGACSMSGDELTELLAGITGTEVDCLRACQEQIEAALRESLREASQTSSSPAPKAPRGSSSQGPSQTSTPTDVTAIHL
CDK6/cyclin D3, sequence (Q00534 whole entry): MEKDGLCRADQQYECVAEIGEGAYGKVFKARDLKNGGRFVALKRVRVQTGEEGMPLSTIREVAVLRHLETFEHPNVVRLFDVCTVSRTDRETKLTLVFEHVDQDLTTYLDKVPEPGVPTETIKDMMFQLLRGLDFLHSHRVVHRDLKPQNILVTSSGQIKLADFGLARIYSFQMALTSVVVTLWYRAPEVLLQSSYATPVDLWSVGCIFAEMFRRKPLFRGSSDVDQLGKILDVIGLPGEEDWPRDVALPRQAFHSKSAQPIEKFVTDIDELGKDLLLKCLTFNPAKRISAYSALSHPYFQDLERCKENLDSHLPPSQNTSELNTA

With `COC(=O)c1ccc(Nc2ncc3cc(C(=O)N(C)C)n(C4CCCC4)c3n2)cc1` the IC50 [1] was 101 nM, the IC50 [2] was 112 nM and the IC50 [3] was 390 nM.
For `CN(C)C(=O)c1cc2cnc(Nc3ccc(N4CCNCC4)cn3)nc2n1C1CCCC1` [RIBOCICLIB], the IC50 [4] was over 10000 nM and the IC50 [5] was over 10000 nM.
`CN(C)C(=O)c1cc2cnc(Nc3ccc(C(=O)NCCCCCCNc4cccc5c4C(=O)N(C4CCC(=O)N(COC(=O)C(C)(C)C)C4=O)C5=O)cc3)nc2n1C1CCCC1` (stereo not given) showed a Cmax [6] of 2260 µg/mL, a Cmax [7] of 111 µg/mL and a Tmax [8] of 15 min. For the same compound, the AUC [9] was 2810 µg·h/mL, the AUC [10] was 95.7 µg·h/mL and the bioavailability [11] was 68%. The Activity [12] was “Active” and the Activity [13] was “Non-Toxic”.
`Nc1cccc2c1C(=O)N(C1CCC(=O)NC1=O)C2=O` (stereo not given) [POMALIDOMIDE] gave an IC50 [4] of over 10000 nM and an IC50 [5] of over 10000 nM.
